Experimental data taken from ChEMBL document CHEMBL4411266, “Triterpenoid Hydroxamates as HIF Prolyl Hydrolase Inhibitors” (J Nat Prod, 2018).
Activity calls are given as the source filed them. No cut-off for these calls is given here.

Key:
[1] = molecular target: T1, Hypoxia-inducible factor prolyl hydroxylase (Homo sapiens, UniProt Q96KS0+Q9NXG6+Q9GZT9+Q9H6Z9); experiment: Inhibition of PHD (unknown origin) expressed in mouse NIH/3T3 cells harboring HRE-driven luciferase gene assessed as transactivation of HIF1alpha after 6 hrs by luciferase reporter gene assay; type: cell-based
T1 sequence (Q96KS0 whole entry, looked up): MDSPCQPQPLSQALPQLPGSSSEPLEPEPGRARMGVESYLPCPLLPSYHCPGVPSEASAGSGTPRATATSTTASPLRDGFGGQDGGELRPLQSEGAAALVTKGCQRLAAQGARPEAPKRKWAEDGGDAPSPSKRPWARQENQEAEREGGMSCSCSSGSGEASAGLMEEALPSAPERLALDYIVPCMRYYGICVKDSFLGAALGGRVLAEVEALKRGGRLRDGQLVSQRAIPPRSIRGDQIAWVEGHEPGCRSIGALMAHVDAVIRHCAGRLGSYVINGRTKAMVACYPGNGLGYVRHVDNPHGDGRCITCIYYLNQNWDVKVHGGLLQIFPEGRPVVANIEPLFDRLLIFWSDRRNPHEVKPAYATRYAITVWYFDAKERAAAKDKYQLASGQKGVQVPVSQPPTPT
T1 sequence (Q9GZT9 whole entry, looked up): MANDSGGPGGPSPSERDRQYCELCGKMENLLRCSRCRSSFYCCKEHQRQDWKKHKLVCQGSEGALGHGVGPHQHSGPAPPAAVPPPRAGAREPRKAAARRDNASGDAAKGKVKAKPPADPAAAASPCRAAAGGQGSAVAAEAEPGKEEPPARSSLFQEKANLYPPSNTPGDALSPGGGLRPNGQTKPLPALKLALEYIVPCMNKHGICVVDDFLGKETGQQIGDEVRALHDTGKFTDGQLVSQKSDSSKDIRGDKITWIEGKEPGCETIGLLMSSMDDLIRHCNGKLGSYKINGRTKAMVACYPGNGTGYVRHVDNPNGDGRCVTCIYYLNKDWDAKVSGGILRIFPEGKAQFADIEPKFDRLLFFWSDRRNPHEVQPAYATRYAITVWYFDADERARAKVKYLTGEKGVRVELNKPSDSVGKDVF
T1 sequence (Q9H6Z9 whole entry, looked up): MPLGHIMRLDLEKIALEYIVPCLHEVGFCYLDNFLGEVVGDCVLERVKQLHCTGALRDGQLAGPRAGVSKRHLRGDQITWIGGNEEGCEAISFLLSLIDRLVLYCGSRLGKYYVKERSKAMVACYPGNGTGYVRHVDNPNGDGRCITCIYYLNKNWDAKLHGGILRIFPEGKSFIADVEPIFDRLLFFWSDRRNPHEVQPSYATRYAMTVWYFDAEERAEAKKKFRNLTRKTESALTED
T1 sequence (Q9NXG6 whole entry, looked up): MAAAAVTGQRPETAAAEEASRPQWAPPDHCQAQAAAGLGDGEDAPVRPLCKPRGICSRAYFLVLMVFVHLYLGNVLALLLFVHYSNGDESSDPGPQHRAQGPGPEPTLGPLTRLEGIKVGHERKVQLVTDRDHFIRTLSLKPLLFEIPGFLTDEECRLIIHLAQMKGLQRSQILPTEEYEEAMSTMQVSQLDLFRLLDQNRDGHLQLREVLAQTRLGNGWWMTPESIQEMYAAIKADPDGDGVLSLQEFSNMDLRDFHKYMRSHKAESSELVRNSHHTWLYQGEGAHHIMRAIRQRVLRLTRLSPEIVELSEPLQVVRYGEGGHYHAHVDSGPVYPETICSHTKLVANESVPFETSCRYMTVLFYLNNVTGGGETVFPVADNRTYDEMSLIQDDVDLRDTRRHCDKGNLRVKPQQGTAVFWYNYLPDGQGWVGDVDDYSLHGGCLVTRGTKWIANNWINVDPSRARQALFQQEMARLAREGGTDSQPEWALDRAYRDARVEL
Summary of the method: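 NIH-3T3 mouse cells stably carrying an EPO-HRE luciferase reporter (three HRE copies from the erythropoietin promoter) treated with compounds for 6 h. Cells then washed twice in PBS and lysed in Tris-phosphate pH 7.8 buffer with MgCl2, DTT, Triton X-100 and glycerol for 15 min at room temperature. Luciferase measured in the supernatant after centrifugation.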

[2] = molecular target: T1, Hypoxia-inducible factor prolyl hydroxylase; experiment: Inhibition of PHD (unknown origin) expressed in mouse NIH/3T3 cells harboring HRE-driven luciferase gene assessed as transactivation of HIF1alpha after 6 hrs by luciferase reporter gene assay relative to deferoxamine; type: cell-based
Summary of the method: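 Mouse NIH-3T3 cells with a stably transfected EPO-HRE luciferase reporter exposed to compounds for 6 h, then washed, lysed and read for luciferase in the cleared lysate. EC50 and intrinsic relative activity (IRA) were calculated relative to 150 μM deferoxamine as reference.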

[3] = molecular target: T1, Hypoxia-inducible factor prolyl hydroxylase; experiment: Inhibition of PHD in HEK293T cells assessed as increase in HIF1alpha expression at 1 to 10 uM after 6 hrs in presence of proteasome inhibitor MG132; type: cell-based
Summary of the method: (§1)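 HEK-293T cells were treated for 6 h in the presence of the proteasome inhibitor MG132. Hydroxylated HIF-1α and total HIF-1α were determined by immunoblot: 10% SDS-PAGE, PVDF transfer, HRP/chemiluminescence detection.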

HEK-293T [4] = experiment: Effect on PHD1 expression in HEK293T cells at 1 to 10 uM after 3 hrs by Western blot analysis; type: ADME, cell-based; conditions: human
Summary of the method: (§2)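 HEK-293T cells treated for 3 h, with DFX (100 μM) as a reference. Cell lysates were made in Tris-HCl pH 7.5/NaCl/glycerol/NP-40 buffer with protease and phosphatase inhibitors. 30 μg protein was run on 10% SDS-PAGE, blotted to PVDF and probed for HIF-1α, PHD1, PHD2 and PHD3. Detection was by HRP secondary and chemiluminescence.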

[5] = molecular target: T1, Hypoxia-inducible factor prolyl hydroxylase; experiment: Inhibition of PHD in HEK293T cells assessed as reduction in HIF1alpha hydroxylation at 1 to 10 uM after 6 hrs in presence of proteasome inhibitor MG132; type: cell-based; summary of the method: as §1
[6] = molecular target: T1, Hypoxia-inducible factor prolyl hydroxylase; experiment: Reversible inhibition of PHD (unknown origin) expressed in mouse NIH/3T3 cells harboring HRE-driven luciferase gene assessed as transactivation of HIF1alpha at 5 to 25 uM pretreated for 1 hr followed by compound washout and measured after 6 hrs by luciferase reporter gene assay; type: cell-based
Summary of the method: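 NIH-3T3-EPO-Luc cells stably carry an EPO-promoter 3×HRE-luciferase reporter. Cells were pretreated 1 h, then washed or not with PBS and incubated 6 h in complete medium. Lysis was in Tris-phosphate pH 7.8/MgCl2/DTT/Triton buffer and luciferase was read in the lysate. Data are fold induction over untreated cells, means ± SD, n = 3, one-way ANOVA with Tukey's test.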

[7] = molecular target: T1, Hypoxia-inducible factor prolyl hydroxylase; experiment: Inhibition of PHD (unknown origin) expressed in mouse NIH/3T3 cells harboring HRE-driven luciferase gene assessed as transactivation of HIF1alpha at 1 to 25 uM after 6 hrs in presence of 50 uM betulinic acid by luciferase reporter gene assay; type: cell-based
Summary of the method: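 NIH-3T3-EPO-Luc (3×HRE-luciferase) cells were preincubated 30 min with betulinic acid (50 μM), then treated with compound for 6 h. Cells were washed in PBS and lysed in Tris-phosphate pH 7.8 buffer, and luciferase was measured in the lysate. Data are fold induction over untreated cells, means ± SD, n = 3, one-way ANOVA with Tukey's test.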

[8] = molecular target: T1, Hypoxia-inducible factor prolyl hydroxylase; experiment: Inhibition of PHD in HEK293T cells assessed as increase in HIF1alpha expression at 1 to 10 uM after 3 hrs by Western blot analysis; type: cell-based; summary of the method: as §2
[9] = molecular target: T1, Hypoxia-inducible factor prolyl hydroxylase; experiment: Inhibition of PHD in HEK293T cells assessed as increase in HIF1alpha expression at 10 uM after 15 to 180 mins by Western blot analysis; type: cell-based
Summary of the method: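 HEK-293T cells were stimulated over a time course and HIF-1α was followed by Western blot. Lysis was in NP-40 buffer with protease and phosphatase inhibitors. 30 μg protein was resolved on 10% SDS-PAGE, transferred to PVDF, and detected by HRP secondary and chemiluminescence.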

HEK-293T [10] = experiment: Effect on PHD2 expression in HEK293T cells at 10 uM under normoxic condition by Western blot analysis; type: ADME, cell-based; conditions: human
Summary of the method: (§3)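 HEK-293T cells were treated under hypoxia (1% O2) or normoxia, with or without compound. HIF-1α and PHD levels were read by Western blot: NP-40 lysis, 30 μg protein on 10% SDS-PAGE, PVDF transfer, HRP secondary and chemiluminescence.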

[11] = molecular target: T1, Hypoxia-inducible factor prolyl hydroxylase; experiment: Inhibition of PHD in HEK293T cells assessed as increase in HIF1alpha expression at 10 uM under hypoxic condition by Western blot analysis; type: cell-based; summary of the method: as §3
HEK-293T [12] = experiment: Effect on PHD2 expression in HEK293T cells at 10 uM under hypoxic condition by Western blot analysis; type: ADME, cell-based; conditions: human; summary of the method: as §3
[13] = molecular target: T1, Hypoxia-inducible factor prolyl hydroxylase; experiment: Inhibition of PHD in HEK293T cells assessed as increase in HIF1alpha expression at 10 uM under normoxic condition by Western blot analysis; type: cell-based; summary of the method: as §3
HEK-293T [14] = experiment: Effect on PHD3 expression in HEK293T cells at 1 to 10 uM after 3 hrs by Western blot analysis; type: ADME, cell-based; conditions: human; summary of the method: as §2
HEK-293T [15] = experiment: Effect on PHD2 expression in HEK293T cells at 1 to 10 uM after 3 hrs by Western blot analysis; type: ADME, cell-based; conditions: human; summary of the method: as §2

EC50 [1] [µM] | Intrinsic activity [2] | Structure (SMILES) | also measured
3.8 | 0.43 | CC1(C)CCC2(C(=O)NO)CC[C@]3(C)C(=CC[C@@H]4[C@@]5(C)CC/C(=N\O)C(C)(C)[C@@H]5CC[C@]43C)[C@@H]2C1 (single isomer, unassigned) | –
> 50 | – | CC1(C)CC[C@]2(C(=O)O)CC[C@]3(C)C(=CC[C@@H]4[C@@]5(C)C[C@@H](O)[C@H](O)C(C)(C)[C@@H]5CC[C@]43C)[C@@H]2C1 [MASLINIC ACID] | –
2.4 | 0.34 | C=C(C)[C@@H]1CC[C@]2(C(=O)NO)CC[C@]3(C)C(CC[C@@H]4[C@@]5(C)Cc6cn[nH]c6C(C)(C)[C@@H]5CC[C@]43C)[C@H]12 (some centres undefined) | –
> 50 | – | C[C@H]1[C@H](C)CC[C@]2(C(=O)O)CC[C@]3(C)C(=CC[C@@H]4[C@@]5(C)CC[C@H](O)C(C)(C)[C@@H]5CC[C@]43C)[C@H]12 [URSOLIC ACID] | –
7.7 | 0.17 | C[C@H]1[C@H](C)CC[C@]2(C(=O)NO)CC[C@]3(C)C(=CC[C@@H]4[C@@]5(C)CC[C@H](O)C(C)(C)[C@@H]5CC[C@]43C)[C@H]12 | –
5 | 0.16 | CC1(C)CCC2(C(=O)NO)CC[C@]3(C)C(=CC[C@@H]4[C@@]5(C)CC=CC(C)(C)[C@@H]5CC[C@]43C)[C@@H]2C1 (single isomer, unassigned) | –
> 50 | – | CC1(C)CCC2(C(=O)O)CC[C@]3(C)C(=CC(=O)[C@@H]4[C@@]5(C)CC[C@H](O)C(C)(C)[C@@H]5CC[C@]43C)[C@@H]2C1 (single isomer, unassigned) | –
> 50 | – | CC1(C)[C@@H](O)CC[C@]2(C)[C@H]3C(=O)C=C4[C@@H]5C[C@@](C)(C(=O)NO)CC[C@]5(C)CC[C@@]4(C)[C@]3(C)CC[C@@H]12 | –
> 50 | – | CC1(C)CC[C@]2(C(=O)O)CC[C@]3(C)C(=CC[C@@H]4[C@@]5(C)CC[C@H](O)C(C)(C)[C@@H]5CC[C@]43C)[C@@H]2C1 [OLEANOLIC_ACID] | –
16.4 | 0.39 | CC1(C)CCC2(C(=O)NO)CC[C@]3(C)C(=CC[C@@H]4[C@@]5(C)CC[C@H](O)C(C)(C)[C@@H]5CC[C@]43C)[C@@H]2C1 (single isomer, unassigned) | –
3.2 | 0.48 | C=C(C)[C@@H]1CC[C@]2(C(=O)NO)CC[C@]3(C)C(CC[C@@H]4[C@@]5(C)CC=CC(C)(C)[C@@H]5CC[C@]43C)[C@H]12 (some centres undefined) | –
2.6 | 0.55 | C=C(C)[C@@H]1CC[C@]2(C(=O)NO)CC[C@]3(C)C(CC[C@@H]4[C@@]5(C)Cc6cnoc6C(C)(C)[C@@H]5CC[C@]43C)[C@H]12 (some centres undefined) | –
> 50 | – | CC1(C)[C@@H](O)CC[C@]2(C)[C@H]3C(=O)C=C4[C@@H]5C[C@@](C)(C(=O)O)CC[C@]5(C)CC[C@@]4(C)[C@]3(C)CC[C@@H]12 [ENOXOLONE] | –
8.9 | 0.1 | C[C@H]1[C@H](C)CC[C@]2(C(=O)NO)CC[C@]3(C)C(=CC[C@@H]4[C@@]5(C)CC/C(=N\O)C(C)(C)[C@@H]5CC[C@]43C)[C@H]12 | –
7.1 | 0.1 | CC1(C)CC[C@]2(C(=O)NO)CC[C@]3(C)C(=CC[C@@H]4[C@@]5(C)C[C@@H](O)[C@H](O)C(C)(C)[C@@H]5CC[C@]43C)[C@@H]2C1 | –
11.4 | 0.15 | CC1(C)CC[C@]2(C(=O)NO)CC[C@]3(C)C(=CC(=O)[C@@H]4[C@@]5(C)CC[C@H](O)C(C)(C)[C@@H]5CC[C@]43C)[C@@H]2C1 | –
6.8 | 0.31 | C=C(C)[C@@H]1CC[C@]2(C(=O)NO)CC[C@]3(C)C(CC[C@@H]4[C@@]5(C)CC/C(=N\O)C(C)(C)[C@@H]5CC[C@]43C)[C@@H]12 (some centres undefined) | –
5.8 | 2.2 | CC1(C)CC[C@]2(C(=O)NO)CC[C@]3(C)C(=CC[C@@H]4[C@@]5(C)CCC(=O)OC(C)(C)[C@@H]5CC[C@]43C)[C@@H]2C1 | –
7.5 | 1.19 | C=C(C)[C@@H]1CC[C@]2(C)[C@H](CC=C3[C@@H]4CC(C)(C)CC[C@]4(C(=O)OC)CC[C@]32C)[C@@]1(C)CCC(=O)NO | –
> 50 | – | C=C(C)[C@@H]1CC[C@]2(C(=O)O)CC[C@]3(C)C(CC[C@@H]4[C@@]5(C)CC[C@H](OC(=O)CC(C)(C)C(=O)O)C(C)(C)[C@@H]5CC[C@]43C)[C@H]12 (some centres undefined) | –

Structure (SMILES) | EC50 [1] [µM] | Intrinsic activity [2] | also measured
C=C(C)[C@@H]1CC[C@]2(C(=O)NO)CC[C@]3(C)C(CC[C@@H]4[C@@]5(C)CC[C@H](O)C(C)(C)[C@@H]5CC[C@]43C)[C@@H]12 (some centres undefined) | 4.8 | 0.36 | inhibition [3]: Active; Activity (HEK-293T [4]): Non-Toxic; inhibition [5]: Active; inhibition [6]: Active; inhibition [7]: inactive; inhibition [8]: Active; inhibition [9]: Active; Activity (HEK-293T [10]): Non-Toxic; inhibition [11]: Active; Activity (HEK-293T [12]): Non-Toxic; inhibition [13]: Active; Activity (HEK-293T [14]): Non-Toxic; Activity (HEK-293T [15]): Non-Toxic
C=C(C)[C@@H]1CC[C@]2(C(=O)O)CC[C@]3(C)[C@H](CC[C@@H]4[C@@]5(C)CC[C@H](O)C(C)(C)[C@@H]5CC[C@]43C)[C@@H]12 [BETULINIC ACID] | > 50 | – | –
